# Cl transport mod = KCC2 cotransporter modulators, thallium flux, primary screen, cell-based, HEK293 KCC2, FluoZin-2 fluorescence, MLSMR; KCC2 cells, thallium flux FluoZin-2 fluorescence; AID 1456, 2008; 2.2% of 190,000 active; B-score of Tl+ flux slope (higher = more flux/activation; lower = inhibition) at 10 µM; Solute carrier family 12 member 5 (Homo sapiens), Q9H2X9;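 active means thallium flux slope and its plate-corrected score both differing from the plate sample mean at a set confidence after two filtering rounds, in either direction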;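 further: slope of fluorescence scaled to starting intensity during 10 to 20 s after thallium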
# RGS4 act = RGS4 potentiators or activators, primary screen, cell-based, HEK293 M3R inducible RGS4, calcium flux; carbachol calcium flux Fluo4; active compounds read low; B-score at 10 µM; 0.92% of 310,000 active; AID 463111, 2010;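 active means B-score of the integrated calcium signal more than 4 SD below the library mean, with starting fluorescence not abnormally high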;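 further: negative B-score means reduced calcium response which marks RGS4 activation or potentiation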
#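 Assay system: HEK293 FlpIn-TREx cells, stable M3R, doxycycline-inducible RGS4 / Probe or stimulus: carbachol, ECmax concentration / Times: overnight RGS4 induction, 30 min dye load 37 °C, 20 min compound RT / Signal: kinetic calcium fluorescence imaging with Fluo4-AM dye, 2 µM / Measure: Agonist-evoked peak-minus-minimum fluorescence over baseline, integrated ratio, B score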
# MrgX1 ag = agonists of human MrgX1 receptor, primary screen, HEK293 cells, Fluo-4 calcium flux. 0.44% of 310,000 active. B-score at 10 µM. Fluo-4 calcium fluorescence, agonist mode; active compounds read high;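 active means calcium response B-score plate-corrected fluorescence ratio at least 3 library SD, with starting fluorescence B-score inside 5 SD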
#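 Material: HEK293 cells stably expressing human MrgX1 receptor | Quantity: 15,000 cells per well | Times: Cells plated overnight, dye loaded 0.5 h 37 °C, 0.5 h room temperature | Measured by: Kinetic Fluo-4 NW fluorescence of intracellular calcium | Control set: Positive and negative controls per plate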
# RGS4 inh = RGS4 inhibitors, primary screen, cell-based, HEK293 M3R inducible RGS4, calcium flux | Regulator of G-protein signaling 4 (Homo sapiens), P49798 | Fluo-4 calcium flux; active compounds read high; triggered by carbachol at its EC20 | B-score at 10 µM | 0.45% of 310,000 active;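 active means B-score, a plate-corrected calcium signal, over three deviations above library mean, with baseline fluorescence within five deviations of library mean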;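 further: RGS4 expression induced by doxycycline in cells with stable M3 receptor; B-score is computed from the integrated fluorescence ratio over baseline after carbachol; higher B-score means a larger calcium signal and so more RGS4 inhibition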
# Target sequence (P49798 whole entry, looked up): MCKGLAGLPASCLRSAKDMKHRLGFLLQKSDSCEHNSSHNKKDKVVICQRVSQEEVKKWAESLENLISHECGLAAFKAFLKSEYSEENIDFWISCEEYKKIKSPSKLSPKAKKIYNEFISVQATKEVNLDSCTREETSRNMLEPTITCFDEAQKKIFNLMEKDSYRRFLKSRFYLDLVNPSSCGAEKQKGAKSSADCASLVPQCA
# MrgX1 antag = antagonists of human MrgX1 receptor, primary screen, HEK293 cells, Fluo-4 calcium flux; AID 588676, 2011; Mas-related G-protein coupled receptor member X1 (Homo sapiens), Q96LB2; B-score at 10 µM; BAM8-22 antagonism; active compounds read low; 1.3% of 310,000 active;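 active means calcium-response B-score plate-corrected more than 3 library SD below zero, starting fluorescence within 5 deviations, no agonist response on first addition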;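 further: peak minus trough fluorescence over baseline after final BAM8-22 challenge near maximal dose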
# MrgX1 PAM = positive allosteric modulators of MrgX1, primary screen, HEK293 cells, Fluo-4 calcium flux; B-score at 10 µM; 0.63% of 310,000 active; FDSS; active compounds read high;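 active means plate-corrected calcium response at least 3 library SD above typical, normal starting fluorescence, not activating the receptor alone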;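 further: compound read alongside a low EC10 to EC30 dose of BAM8-22 agonist; peak minus trough fluorescence over baseline measured at the second addition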
# RGS4 act valid = reduced carbachol calcium response, RGS4-induced M3R cells, confirmation, RGS4 activator project, cell-based, HEK293 M3R/RGS4 inducible, calcium flux, duplicate; shares compounds with RGS4 act; carbachol calcium flux Fluo4; inhibition, % at 10 µM; 89% of 1,100 active; AID 602282, 2012;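 active means inhibition above 3 SD of the buffer control wells, cut at about 41% in these data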;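 further: signal is the integrated peak-minus-minimum Fluo4 fluorescence over baseline ratio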
# M3R Ca counter = activity in cells without induced RGS4 expression; shares compounds with RGS4 act; HEK293 M3R non-induced RGS4, Fluo4 calcium flux; after carbachol challenge at its EC90; inhibition, % at 10 µM; 82% of 1,100 active; AID 602283;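 active means inhibition exceeding 3 SD of buffer-only control wells, cut at about 26% in these data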;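 further: percent drop in integrated peak-minus-baseline over baseline Fluo4 ratio after carbachol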
# * = called active by the depositor; i = inactive; · = no result shown. Hits are enriched below; roughly 4.7% of the tested compounds scored in any of these assays.
SMILES,Cl transport mod,RGS4 act,MrgX1 ag,RGS4 inh,MrgX1 antag,MrgX1 PAM,RGS4 act valid,M3R Ca counter
COc1ccc2c(C)c(C(=O)N3CCN(Cc4ccccc4)CC3)oc2c1,·,i,i,i,i,i,·,·
CC1CCC(C(C)C)C(OC(=O)C[n+]2cc(-c3ccc(Cl)cc3)n3c2CCCCC3)C1 (configuration not stated),0.1,-11*,i,i,i,i,94*,94*
CC1CCN(CCCOc2ccc(OCc3ccccc3)cc2)CC1,·,-10*,i,i,i,i,92*,78*
CCN(CC)CCOC(=O)C1(c2ccccc2)CCCC1,0.18,-9.1*,i,i,i,i,94*,93*
CCOC(=O)c1c(S(=O)(=O)NCC(=O)NCc2ccc(C)cc2)c(C)n(C)c1C,·,i,i,i,i,i,·,·
CC(C)[C@H](NC(=O)C1CCN(S(=O)(=O)c2ccccc2)CC1)C(=O)NCc1ccncc1,·,i,i,i,i,i,·,·
CCOC(=O)C1CCCN(S(=O)(=O)c2cc(Br)cc3c2N(C(=O)CC)CC3)C1 (configuration not stated),·,i,i,i,i,i,·,·
COc1ccc(C(=O)N/N=C2/SCC(=O)N2Cc2ccc3c(c2)OCO3)cc1OC,·,i,i,i,i,i,·,·
O=C(NCCOc1ccccc1)C1CCC(=O)N(CCCN2CCCC2=O)C1 (configuration not stated),·,i,i,i,i,i,·,·
COc1cccc(C2CC(c3cccs3)=NN2S(C)(=O)=O)c1 (configuration not stated),0.077,i,i,i,i,i,·,·
CN1CCN(C2Cc3cc(Cl)ccc3Sc3cc(F)ccc32)CC1 (configuration not stated),·,-8*,i,i,i,i,93*,95*
CC(C)CC1CCCCC1OC(=O)C[N+]1(C)CCCCC1 (configuration not stated),·,-11*,i,i,i,i,92*,87*
Cc1cc(Cn2nnnc2-c2ccncc2)cc(C)c1O,·,i,i,i,i,i,·,·
Cc1sc(NC(=O)C2CCCCC2C(=O)O)c(C(N)=O)c1-c1ccccc1 (configuration not stated),·,i,i,i,i,i,·,·
CN(C)CCC(=O)N1c2ccccc2Sc2ccc(Cl)cc21,·,-14*,i,i,i,i,94*,98*
OC(Cc1nc2ccccc2[nH]1)c1ccccc1Cl (configuration not stated),0.0081,-8.2*,i,i,i,i,0,0
CC(C)NS(=O)(=O)c1ccc(NC(=O)C(C)Oc2ccc(C(=O)c3ccccc3)cc2)cc1 (configuration not stated),0.58,-7.7*,i,i,-8.6*,i,70*,74*
O=C(c1ccc2nc(-c3ccco3)c(-c3ccco3)nc2c1)N1CCN(c2ccccc2)CC1,-1.1,-13*,i,i,i,i,92*,46*
CC(C)CC(=O)Nc1nnc(S(=O)(=O)N2CCCCCC2)s1,·,i,i,i,i,i,·,·
N=c1c2c(-c3ccccc3)c(-c3ccccc3)n(Cc3ccco3)c2ncn1Cc1ccccc1,-1.5,-11*,i,i,i,i,93*,95*

# Screens: PubChem, several laboratories
